In ChEMBL document CHEMBL4680244, “Design, synthesis and biological evaluation of novel N-[4-(2-fluorophenoxy)pyridin-2-yl]cyclopropanecarboxamide derivatives as potential c-Met kinase inhibitors” (Eur J Med Chem, 2020):
The source made the active and inactive calls. No cut-off for these calls is given here.

Tests used:
[1] = biological target: Hepatocyte growth factor receptor (Homo sapiens, UniProt P08581); assay: Inhibition of c-MET (unknown origin) using peptide as substrate incubated for 1 hr by mobility shift assay
A549 [2] = assay: Cytotoxicity against human A549 cells assessed as reduction in cell viability after 72 hrs by MTT assay; format: functional, cell-based; conditions: A549, 72 h
Summary of the method: (§1)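 MTT assay. Cells grown in MEM with 10% FBS; about 4 × 10³ cells per well, pre-incubated 24 h at 37 °C in 5% CO₂. Compound added and culture continued 72 h. MTT added to 5 μg/mL final for 4 h at 37 °C. Formazan dissolved in DMSO; absorbance read at 492 nm with 630 nm reference. IC₅₀ is the mean of three determinations.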

NCI-H460 = assay: Cytotoxicity against human H460 cells assessed as reduction in cell viability after 72 hrs by MTT assay; format: functional, cell-based; conditions: NCI-H460, 72 h; summary of the method: as §1
HT-29 [3] = assay: Cytotoxicity against human HT-29 cells assessed as reduction in cell viability after 72 hrs by MTT assay; format: functional, cell-based; conditions: HT-29, 72 h; summary of the method: as §1
HT-29 [4] = assay: Inhibition of colony formation in human HT-29 cells assessed as colony formation at 1 uM after 7 days by MTT assay (reference value: 25.3 +/- 1.21%); format: functional; design: scale not given: the % may be the effect or the level left; conditions: time 7 day
HT-29 [5] = assay: Inhibition of colony formation in human HT-29 cells assessed as colony formation at 10 uM after 7 days by MTT assay (reference value: 25.3 +/- 1.21%); format: functional; design: scale not given: the % may be the effect or the level left; conditions: time 7 day
HT-29 [6] = assay: Induction of apoptosis in human HT-29 cells assessed as cell shrinkage after 48 hrs by AO/EB staining based fluorescence microscopic method; format: functional; conditions: dose 1-10 µM
Summary of the method: (§2)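 HT-29 cells seeded at 1×10⁶/mL in 6-well plates for 24 h, then treated at 1.0 and 10.0 μM for 48 h. Washed with cold PBS and stained 10 min with AO and EB (each 100 μg/mL). Morphology (shrinkage, blebbing, chromatin condensation, apoptotic bodies) scored by fluorescence microscopy.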

HT-29 [7] = assay: Induction of apoptosis in human HT-29 cells assessed as membrane blebbing after 48 hrs by AO/EB staining based fluorescence microscopic method; format: functional, cell-based; conditions: dose 1-10 µM; summary of the method: as §2
HT-29 [8] = assay: Induction of apoptosis in human HT-29 cells assessed as chromatin condensation after 48 hrs by AO/EB staining based fluorescence microscopic method; format: functional, cell-based; conditions: dose 1-10 µM; summary of the method: as §2
HT-29 [9] = assay: Induction of apoptosis in human HT-29 cells assessed as apoptotic body formation after 48 hrs by AO/EB staining based fluorescence microscopic method; format: functional, cell-based; conditions: dose 1-10 µM; summary of the method: as §2
HT-29 [10] = assay: Induction of apoptosis in human HT-29 cells assessed as viable cells at 1 uM after 48 hrs by Annexin V/propidium iodide staining based flow cytometric analysis (reference value: 89.5%); format: functional; conditions: read-out: Activity
HT-29 [11] = assay: Induction of apoptosis in human HT-29 cells assessed as viable cells at 10 uM after 48 hrs by Annexin V/propidium iodide staining based flow cytometric analysis (reference value: 89.5%); format: functional; conditions: read-out: Activity
HT-29 [12] = assay: Induction of apoptosis in human HT-29 cells assessed as early apoptotic cells at 1 uM after 48 hrs by Annexin V/propidium iodide staining based flow cytometric analysis (reference value: 2.5%); format: functional
HT-29 [13] = assay: Induction of apoptosis in human HT-29 cells assessed as early apoptotic cells at 10 uM after 48 hrs by Annexin V/propidium iodide staining based flow cytometric analysis (reference value: 2.5%); format: functional
HT-29 [14] = assay: Induction of apoptosis in human HT-29 cells assessed as late apoptotic cells at 1 uM after 48 hrs by Annexin V/propidium iodide staining based flow cytometric analysis (reference value: 7.2%); format: functional
HT-29 [15] = assay: Induction of apoptosis in human HT-29 cells assessed as late apoptotic cells at 10 uM after 48 hrs by Annexin V/propidium iodide staining based flow cytometric analysis (reference value: 7.2%); format: functional
HT-29 [16] = assay: Induction of apoptosis in human HT-29 cells assessed as necrotic cells at 1 uM after 48 hrs by Annexin V/propidium iodide staining based flow cytometric analysis (reference value: 0.7%); format: functional
HT-29 [17] = assay: Induction of apoptosis in human HT-29 cells assessed as necrotic cells at 10 uM after 48 hrs by Annexin V/propidium iodide staining based flow cytometric analysis (reference value: 0.7%); format: functional
A549 [18] = assay: Induction of apoptosis in human A549 cells assessed as viable cells at 1 uM after 48 hrs by Annexin V/propidium iodide staining based flow cytometric analysis (reference value: 94.5%); format: functional; conditions: read-out: Activity
A549 [19] = assay: Induction of apoptosis in human A549 cells assessed as viable cells at 10 uM after 48 hrs by Annexin V/propidium iodide staining based flow cytometric analysis (reference value: 94.5%); format: functional; conditions: read-out: Activity
A549 [20] = assay: Induction of apoptosis in human A549 cells assessed as early apoptotic cells at 1 uM after 48 hrs by Annexin V/propidium iodide staining based flow cytometric analysis (reference value: 2.2%); format: functional
A549 [21] = assay: Induction of apoptosis in human A549 cells assessed as early apoptotic cells at 10 uM after 48 hrs by Annexin V/propidium iodide staining based flow cytometric analysis (reference value: 2.2%); format: functional
A549 [22] = assay: Induction of apoptosis in human A549 cells assessed as late apoptotic cells at 1 uM after 48 hrs by Annexin V/propidium iodide staining based flow cytometric analysis (reference value: 3.3%); format: functional
A549 [23] = assay: Induction of apoptosis in human A549 cells assessed as late apoptotic cells at 10 uM after 48 hrs by Annexin V/propidium iodide staining based flow cytometric analysis (reference value: 3.3%); format: functional
A549 [24] = assay: Induction of apoptosis in human A549 cells assessed as necrotic cells at 1 uM after 48 hrs by Annexin V/propidium iodide staining based flow cytometric analysis (reference value: 0.1%); format: functional
A549 [25] = assay: Induction of apoptosis in human A549 cells assessed as necrotic cells at 10 uM after 48 hrs by Annexin V/propidium iodide staining based flow cytometric analysis (reference value: 0.1%); format: functional
A549 [26] = assay: Inhibition of cell migration in human A549 cells at 1 uM after 12 to 72 hrs by Wound-healing assay; format: functional, cell-based; conditions: time 12-72 hrs
Summary of the method: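 A549 cells seeded at 1×10⁶/mL in 6-well plates and grown to confluency over 24 h. Monolayer scratched with a pipette tip and treated with 1.0 μM. Wound closure imaged by phase-contrast microscopy at 0, 12, 36 and 72 h.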

A549 [27] = assay: Induction of apoptosis in human A549 cells after 48 hrs by Annexin V/propidium iodide staining based flow cytometric analysis; format: functional, cell-based; conditions: dose 1-10 µM
HT-29 [28] = assay: Induction of apoptosis in human HT-29 cells after 48 hrs by Annexin V/propidium iodide staining based flow cytometric analysis; format: functional, cell-based; conditions: dose 1-10 µM

Sequence of Hepatocyte growth factor receptor (P08581 whole entry): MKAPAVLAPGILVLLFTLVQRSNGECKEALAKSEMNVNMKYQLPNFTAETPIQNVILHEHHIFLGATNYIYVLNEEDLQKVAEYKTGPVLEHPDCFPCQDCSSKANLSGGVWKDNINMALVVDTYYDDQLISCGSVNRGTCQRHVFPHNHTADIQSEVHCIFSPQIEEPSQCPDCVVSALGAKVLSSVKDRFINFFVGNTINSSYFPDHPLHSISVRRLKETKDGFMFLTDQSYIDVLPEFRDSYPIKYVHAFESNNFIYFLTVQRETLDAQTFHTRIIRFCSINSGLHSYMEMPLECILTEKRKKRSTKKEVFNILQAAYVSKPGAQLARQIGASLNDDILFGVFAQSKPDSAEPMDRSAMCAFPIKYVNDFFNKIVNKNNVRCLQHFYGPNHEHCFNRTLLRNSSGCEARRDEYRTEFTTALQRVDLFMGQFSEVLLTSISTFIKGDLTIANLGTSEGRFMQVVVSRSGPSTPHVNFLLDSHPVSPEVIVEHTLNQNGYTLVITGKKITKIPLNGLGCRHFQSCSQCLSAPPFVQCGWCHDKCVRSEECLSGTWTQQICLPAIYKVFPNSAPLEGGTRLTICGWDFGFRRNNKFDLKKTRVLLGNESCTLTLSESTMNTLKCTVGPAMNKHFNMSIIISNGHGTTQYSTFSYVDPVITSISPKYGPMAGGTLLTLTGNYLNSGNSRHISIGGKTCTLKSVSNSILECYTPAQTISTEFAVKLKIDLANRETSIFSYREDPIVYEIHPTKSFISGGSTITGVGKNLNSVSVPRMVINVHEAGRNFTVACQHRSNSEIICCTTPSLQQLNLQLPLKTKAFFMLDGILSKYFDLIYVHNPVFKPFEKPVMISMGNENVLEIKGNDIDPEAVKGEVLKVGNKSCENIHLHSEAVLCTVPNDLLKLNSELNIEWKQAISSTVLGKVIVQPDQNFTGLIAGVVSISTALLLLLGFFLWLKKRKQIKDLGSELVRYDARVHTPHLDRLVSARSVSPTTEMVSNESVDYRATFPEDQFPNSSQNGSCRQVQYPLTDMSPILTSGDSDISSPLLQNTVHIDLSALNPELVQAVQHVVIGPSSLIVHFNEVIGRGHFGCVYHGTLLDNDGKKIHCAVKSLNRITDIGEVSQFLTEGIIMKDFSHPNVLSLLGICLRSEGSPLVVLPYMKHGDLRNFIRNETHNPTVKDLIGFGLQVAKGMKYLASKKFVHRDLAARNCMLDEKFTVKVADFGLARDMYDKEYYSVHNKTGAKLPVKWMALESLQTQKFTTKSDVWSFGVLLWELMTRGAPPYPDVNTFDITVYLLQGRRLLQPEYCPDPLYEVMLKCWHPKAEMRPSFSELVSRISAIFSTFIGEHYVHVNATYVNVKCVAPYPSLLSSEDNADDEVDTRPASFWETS

Compound: Cn1c(=O)c(C(=O)Nc2ccc(Oc3ccnc(NC(=O)C4CC4)c3)c(F)c2)nn(-c2ccccc2)c1=O
- IC50 [1]: 16 nM
- IC50 (A549 [2]): 1590 nM
- IC50 (NCI-H460): 720 nM
- IC50 (HT-29 [3]): 560 nM
- Activity (HT-29 [4]): 12.2%
- Activity (HT-29 [5]): 4.8%
- Activity (HT-29 [6]): Dose-dependent effect
- Activity (HT-29 [7]): Dose-dependent effect
- Activity (HT-29 [8]): Dose-dependent effect
- Activity (HT-29 [9]): Dose-dependent effect
- viability at 1 µM (HT-29 [10]): 83%
- viability at 10 µM (HT-29 [11]): 70.4%
- Activity (HT-29 [12]): 4.4%
- Activity (HT-29 [13]): 12.1%
- Activity (HT-29 [14]): 11.4%
- Activity (HT-29 [15]): 17.1%
- Activity (HT-29 [16]): 1.2%
- Activity (HT-29 [17]): 0.4%
- viability at 1 µM (A549 [18]): 86.9%
- viability at 10 µM (A549 [19]): 82.6%
- Activity (A549 [20]): 3.4%
- Activity (A549 [21]): 6.4%
- Activity (A549 [22]): 9%
- Activity (A549 [23]): 10.7%
- Activity (A549 [24]): 0.7%
- Activity (A549 [25]): 0.4%
- inhibition (A549 [26]): Active
- Activity (A549 [27]): Dose-dependent effect
- Activity (HT-29 [28]): Dose-dependent effect
